Test [1] can be described thus: Cytotoxicity against human SMMC7721 cells assessed as cell viability after 48 hrs by MTS assay. The format is functional, cell-based. Particulars: SMMC-7721, 48 h. The essentials:
(§1)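 Cells grown in RPMI-1640 or DMEM with 10% FBS at 37 °C, 5% CO2. Seeded, incubated 12 h, then exposed to a range of concentrations in triplicate for 48 h. Viability read by MTS reduction to formazan. IC50 calculated by Reed and Muench method; cis-platin positive control.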
In general terms: Formazan colour is commonly taken as a measure of viable cells.

A short description of test [2]: (§2) Cytotoxicity against human HL60 cells assessed growth inhibition at 40 uM after 48 hrs by MTS assay relative to control. The note with it: HL-60, 48 h, read-out: GI. The format is functional. In outline: (§3)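 Cultured in RPMI-1640 or DMEM with 10% FBS at 37 °C under 5% CO2. Cells seeded, given 12 h at 37 °C, then treated with compound at 40 μM for 48 h. Growth inhibition measured by MTS assay (formazan colorimetry).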

For test [3], the system named is A549. Kind of test: Cytotoxicity against human A549 cells assessed growth inhibition at 40 uM after 48 hrs by MTS assay relative to control. The format is functional. The note with it: for inhibition of growth at 40 µM: A549, 48 h, read-out: GI. The essentials:
as §3

In test [4] the test system is MCF7. As to the kind of experiment: Cytotoxicity against human MCF7 cells assessed as cell viability after 48 hrs by MTS assay. The test is classed as functional, cell-based. Particulars: MCF7, 48 h. The essentials:
as §1

The subject of test [5] is A549. As to the kind of experiment: Cytotoxicity against human A549 cells assessed as cell viability after 48 hrs by MTS assay. The format is functional, cell-based. The note with it: A549, 48 h. In outline: as §1
The test system of test [6] is RAW264.7. As to the kind of experiment: Inhibition of LPS-induced NO production in mouse RAW264.7 cells at 25 uM preincubated with compound followed by LPS challenge measured after 18 hrs by Griess method. The format is functional, cell-based. In outline:
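RAW264.7 macrophages seeded at 2 × 10^5 cells/well and treated with serial compound dilutions (maximum 25 μM), then stimulated with LPS 1 μg/mL for 18 h. Supernatant nitrite measured with Griess reagents, absorbance 550 nm. MG-132 positive control. Viability checked in parallel by MTT to exclude cytotoxic interference.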
Background: Nitrite, measured by Griess reagent, commonly stands in for NO production.

Test [7] in a line: Cytotoxicity against human HL60 cells assessed as cell viability after 48 hrs by MTS assay. The note with it: HL-60, 48 h. The test is classed as functional, cell-based. In outline:
as §1

Test [8] has as its system SW480. Kind of test: Cytotoxicity against human SW480 cells assessed as cell viability after 48 hrs by MTS assay. The test is classed as functional, cell-based. The note with it: SW480, 48 h. In outline:
as §1

Test [9] in a line: (§4) Cytotoxicity against human SMMC7721 cells assessed growth inhibition at 40 uM after 48 hrs by MTS assay relative to control. Particulars: SMMC-7721, 48 h, read-out: GI. The test is classed as functional. In outline:
as §3

For test [10], the system named is HL-60. The test is described as §2. The test is classed as functional. The essentials:
as §3

The test system of test [11] is SW480. As to the kind of experiment: Cytotoxicity against human SW480 cells assessed growth inhibition at 40 uM after 48 hrs by MTS assay relative to control. The test is classed as functional. The essentials:
as §3

In test [12] the test system is MCF7. As to the kind of experiment: Cytotoxicity against human MCF7 cells assessed growth inhibition at 40 uM after 48 hrs by MTS assay relative to control. The format is functional. The essentials:
as §3

Test [13] concerns SMMC-7721. The test is described as §4. The format is functional. In outline: as §3

Active and inactive are the calls of the source. The rule behind the calls is not given here. Some results are limits rather than exact numbers.

Broadly, the IC50 is the concentration needed to halve the response being measured. Consider `C=C1C(=O)[C@]23C[C@@H]1C[C@@H](O)[C@H]2C12CO[C@@H]4OC[C@](C)(CC[C@@H]1OC3=O)[C@@H]42` (stereo partly specified), for which the IC50 in [1] is 12.5 µM; in test [4] it was 13.7 µM; in test [5], 10.2 µM; in test [6], 3.51 µM; in [7] it was 14.3 µM; in test [8], over 40 µM. Also, the inhibition of growth at 40 µM in [2], in [3] and in test [9] was over 50% each time.
For the compound `C=C1C(=O)[C@]23C[C@@H]1CC[C@H]2C12[C@H](OC)O[C@@H](O)[C@@H]1C(C)(C)CC[C@@H]2OC3=O` (stereo partly specified), the IC50 in test [1] is 5 µM; in test [4] it was 3.2 µM; in test [5], 3.4 µM; in [6], 1.56 µM; in [7], 3.2 µM; in test [8] it was 4.6 µM. Further, the inhibition of growth at 40 µM in [2], in [3] and in test [9] was over 50% each time.
As for `C=C1C(=O)[C@]23C[C@@H]1CC[C@H]2[C@@]12CO[C@@H](O)[C@@H]1C(C)(C)CC[C@@H]2OC3=O`, the IC50 is 3.3 µM in test [1]; 3.4 µM in [4]; 2.1 µM in test [5]; 0.74 µM in test [6]; 2.1 µM in test [7]; 1.7 µM in test [8]. Moreover, the inhibition of growth at 40 µM in test [2], in [3] and in test [9] was over 50% each time.
In the case of `C=C1C(=O)[C@]23C[C@@H]1CC[C@H]2C12[C@@H](OC)O[C@@H](O)[C@@H]1C(C)(C)CC[C@@H]2OC3=O` (stereo partly specified), the IC50 in [1] turned out to be 4.7 µM; in [4], 3.9 µM; in test [5], 1.2 µM; in test [6], 1.36 µM; in [7] it was 3.5 µM; in [8] it was 3.9 µM. Besides, the inhibition of growth at 40 µM in test [2], in test [3] and in test [9] was over 50% throughout.
In the case of `C=C1C(=O)[C@]23C[C@@H]1CC[C@H]2C12C(O)O[C@@H](O)[C@@H]1C(C)(C)CC[C@@H]2OC3=O` (stereo partly specified), the IC50 in test [1] is 31.8 µM; in test [4] it was over 40 µM; in [5] it was 39 µM; in [6] it was 7.42 µM; in test [7] it was 16.8 µM; in [8] it was 14.8 µM. Moreover, the inhibition of growth at 40 µM in [2], in test [3] and in test [9] was over 50% in each case.
Take `C=C1C(=O)[C@]23C[C@@H]1C[C@@H](O)[C@H]2[C@@]12CO[C@@H](O)[C@@H]1C(C)(C)CC[C@@H]2OC3=O`: the IC50 in test [1] was determined as 11.4 µM; in test [4], 14 µM; in test [5] it was 14.3 µM; in [6] it was 3.56 µM; in test [7], 10.3 µM; in [8] it was 10.9 µM. For the same compound, the inhibition of growth at 40 µM in test [2], in test [3] and in [9] was over 50% in each case.
With `C=C1C(=O)[C@]23C[C@@H]1CC[C@H]2C12CO[C@@H](O)[C@@H]1C(C)(C)[C@@H](O)C[C@@H]2OC3=O` (stereo partly specified), the IC50 was 9.8 µM in [1]; 15.7 µM in [4]; 13.3 µM in [5]; 3.53 µM in [6]; 9.2 µM in [7]; 5.5 µM in [8]. In addition, the inhibition of growth at 40 µM in test [2], in [3] and in test [9] was over 50% throughout.
On to `C=C1C(=O)[C@]23C[C@@H]1CC[C@H]2C12C(O)O[C@@H](OC)[C@@H]1C(C)(C)CC[C@@H]2OC3=O` (stereo partly specified), for which the IC50 in test [1] turned out to be 4.2 µM; in test [4], 2.4 µM; in test [5], 3.9 µM; in test [6] it was 1.47 µM; in test [7] it was 3 µM; in test [8] it was 3.2 µM. Moreover, the inhibition of growth at 40 µM in [2], in test [3] and in test [9] was over 50% in each case.
On to `C=C1C(=O)[C@@]23C[C@@H]1C[C@H]1O[C@@H]4OC[C@]5([C@H](CCC(C)(C)[C@@H]45)OC2=O)[C@H]13`, for which the IC50 amounted to 15.8 µM in test [1]; 14 µM in test [4]; 14 µM in test [5]; 4.93 µM in [6]; 15.4 µM in [7]; 15.2 µM in [8]. Also, the inhibition of growth at 40 µM in [2], in test [3] and in [9] was over 50% throughout.
In the case of `C=C1[C@H]2CC[C@H]3C45C(O)O[C@@H](OC)[C@@H]4C(C)(C)CC[C@@H]5OC(=O)[C@]3(C2)[C@@H]1O` (stereo partly specified), the IC50 in [1], in test [4], in test [5], in test [7] and in test [8] was over 40 µM in each case. The “growth inhibition (GI)” value in test [10], in [3], in [11], in [12] and in test [13] was “inactive” throughout.
Consider `C=C1[C@H]2C[C@@H](O)[C@H]3C45CO[C@@H]6OC[C@](C)(CC[C@@H]4OC(=O)[C@]3(C2)[C@@H]1O)[C@@H]65` (stereo partly specified), for which the IC50 in [1], in [4], in [5], in [7] and in [8] was over 40 µM in each case. Further, the “growth inhibition (GI)” value in test [10], in [3], in test [11], in [12] and in test [13] was “inactive” in each case.
On to `CO[C@@H]1O[C@@H](O)[C@@H]2C(C)(C)CC[C@@H]3OC(=O)[C@@]45C[C@H](CC[C@H]4C132)[C@@H](C)C5=O` (stereo partly specified), for which the IC50 in [1], in test [4], in test [5], in [7] and in test [8] was over 40 µM each time. Besides, the “growth inhibition (GI)” value in test [10], in [3], in [11], in test [12] and in test [13] was “inactive” in each case.
For the compound `CO[C@H]1O[C@@H](O)[C@@H]2C(C)(C)CC[C@@H]3OC(=O)[C@@]45C[C@H](CC[C@H]4C132)[C@@H](C)C5=O` (stereo partly specified), the IC50 in test [1], in [4], in [5], in test [7] and in test [8] was over 40 µM throughout. For the same compound, the “growth inhibition (GI)” value in test [10], in test [3], in [11], in test [12] and in test [13] was “inactive” in each case.

For the origin of these results see ChEMBL document CHEMBL3779809, “Bioactive Enmein-Type ent-Kaurane Diterpenoids from Isodon phyllostachys” (J Nat Prod, 2016).
